Changes are numbered by the printed parent chain.
B1: Recombinant collagen binding domain (CBD) from human MMP-2, wildtype (domain or fragment)
chain: VVRVKYGNADGEYCKFPFLFNGKEYNSCTDTGRSDGFLWCSTTYNFEKDGKYGFCPHEALFTMGGNAEGQPCKFPFRFQGTSYDSCTTEGRTDGYRWCGTTEDYDRDKKYGFCPETAMSTVGGNSEGAPCVFPFTFLGNKYESCTSAGRSDGKMWCATTANYDDDRKWGFCPDQ
modifications: 15N (or 15N and 13C) labelled for NMR; biotinylated for the microwell assay
B2: E^321A: rCBD variant, single-point alanine substitution at E^321, module 2 (protein)
chain: APSPIIKFPGDVAPKTDKELAVQYLNTFYGCPKESCNLFVLKDTLKKMQKFFGLPQTGDLDQNTIETMRKPRCGNPDVANYNFFPRKPKWDKNQITYRIIGYTPDLDPETVDDAFARAFQVWSDVTPLRFSRIHDGEADIMINFGRWEHGDGYPFDGKDGLLAHAFAPGTGVGGDSHFDDDELWTLGEGQVVRVKYGNADGEYCKFPFLFNGKEYNSCTDTGRSDGFLWCSTTYNFEKDGKYGFCPHEALFTMGGNAEGQPCKFPFRFQGTSYDSCTTEGRTDGYRWCGTTADYDRDKKYGFCPETAMSTVGGNSEGAPCVFPFTFLGNKYESCTSAGRSDGKMWCATTANYDDDRKWGFCPDQGYSLFLVAAHEFGHAMGLEHSQDPGALMAPIYTYTKNFRLSQDDIKGIQELYGASPDIDLGTGPTPTLGPVTPEICKQDIVFDGIAQIRGEIFFFKDRFIWRTVTPRDKPMGPLLVATFWPELPEKIDAVYEAPQEEKAVFFAGNEYWIYSASTLERGYPKPLTSLGLPPDVQRVDAAFNWSKNKKTYIFAGDKFWRYNEVKKKMDPGFPKLIADAWNAIPDNLDAVVDLQGGGHSYFFKGAYYLKLENQSLKSVKFGSIKSDWLGC
modifications: biotinylated for the microwell assay; left off: His tag, end not stated, state not stated
B3: F^297A: rCBD variant, single-point alanine substitution at F^297, module 2 (protein)
chain: B2 chain with F268A, A292E
modifications: biotinylated for the microwell assay; left off: His tag, end not stated, state not stated
B4: Y^323A: rCBD variant, single-point alanine substitution at Y^323, module 2 (protein)
chain: B2 chain with A292E, Y294A
modifications: biotinylated for the microwell assay; left off: His tag, end not stated, state not stated
B5: R^368A: rCBD variant, single-point alanine substitution at R^368, module 3 (protein)
chain: B2 chain with A292E, R339A
modifications: biotinylated for the microwell assay; left off: His tag, end not stated, state not stated
B6: Y^329A: rCBD variant, single-point alanine substitution at Y^329, module 2 (protein)
chain: B2 chain with A292E, Y300A
modifications: biotinylated for the microwell assay; left off: His tag, end not stated, state not stated
B7: Y^302A: rCBD variant, single-point alanine substitution at Y^302, module 2 (protein)
chain: B2 chain with Y273A, A292E
modifications: biotinylated for the microwell assay; left off: His tag, end not stated, state not stated
B8: F^280A: rCBD variant, single-point alanine substitution at F^280, negative control (protein)
chain: B2 chain with F251A, A292E
modifications: biotinylated for the microwell assay; left off: His tag, end not stated, state not stated
B9: E^361A: rCBD variant, single-point alanine substitution at E^361, negative control (protein)
chain: B2 chain with A292E, E332A
modifications: biotinylated for the microwell assay; left off: His tag, end not stated, state not stated
B10: W^374A: rCBD variant, single-point alanine substitution at W^374, module 3 (protein)
chain: B2 chain with A292E, W345A
modifications: biotinylated for the microwell assay; left off: His tag, end not stated, state not stated
B11: Y^381A: rCBD variant, single-point alanine substitution at Y^381, module 3 (protein)
chain: B2 chain with A292E, Y352A
modifications: biotinylated for the microwell assay; left off: His tag, end not stated, state not stated

Assays:
MMP-2 CBD modules = conditions: cited from earlier work
[1] = biological target: denatured type I collagen (gelatin), rat tail (rat, UniProt P02454 152-1207; P02466 86-1125); test: SPR
[2] = tested on: gelatin (denatured type I collagen); test: Surface plasmon resonance binding to immobilized gelatin; design: species or system rat; conditions: 1 µM analyte, Biacore buffer pH 7.4; compared to WT CBD
native type I collagen = test: Surface plasmon resonance binding to immobilized native type I collagen; design: species or system rat; conditions: 1 µM analyte, Biacore buffer pH 7.4; compared to WT CBD
Outline: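 Native non-pepsin-treated acid-soluble rat tail type I collagen in 10 mM sodium acetate, pH 4.5, was amine-coupled to EDC/NHS-activated CM5 chips at ~3000 RU, then ethanolamine-blocked; an uncoated flow cell served as control. Analytes at 1 µM in 10 mM HEPES, 150 mM NaCl, 0.005% P20, pH 7.4, flowed at 5 µl/min for 6 min. RU were averaged over 5 s before injection end. Chips were regenerated with 6 M guanidine-HCl, with WT CBD run at the start and end of each series.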

Chain of denatured type I collagen (gelatin), rat tail (P02454 152-1207, chain 1 of 2): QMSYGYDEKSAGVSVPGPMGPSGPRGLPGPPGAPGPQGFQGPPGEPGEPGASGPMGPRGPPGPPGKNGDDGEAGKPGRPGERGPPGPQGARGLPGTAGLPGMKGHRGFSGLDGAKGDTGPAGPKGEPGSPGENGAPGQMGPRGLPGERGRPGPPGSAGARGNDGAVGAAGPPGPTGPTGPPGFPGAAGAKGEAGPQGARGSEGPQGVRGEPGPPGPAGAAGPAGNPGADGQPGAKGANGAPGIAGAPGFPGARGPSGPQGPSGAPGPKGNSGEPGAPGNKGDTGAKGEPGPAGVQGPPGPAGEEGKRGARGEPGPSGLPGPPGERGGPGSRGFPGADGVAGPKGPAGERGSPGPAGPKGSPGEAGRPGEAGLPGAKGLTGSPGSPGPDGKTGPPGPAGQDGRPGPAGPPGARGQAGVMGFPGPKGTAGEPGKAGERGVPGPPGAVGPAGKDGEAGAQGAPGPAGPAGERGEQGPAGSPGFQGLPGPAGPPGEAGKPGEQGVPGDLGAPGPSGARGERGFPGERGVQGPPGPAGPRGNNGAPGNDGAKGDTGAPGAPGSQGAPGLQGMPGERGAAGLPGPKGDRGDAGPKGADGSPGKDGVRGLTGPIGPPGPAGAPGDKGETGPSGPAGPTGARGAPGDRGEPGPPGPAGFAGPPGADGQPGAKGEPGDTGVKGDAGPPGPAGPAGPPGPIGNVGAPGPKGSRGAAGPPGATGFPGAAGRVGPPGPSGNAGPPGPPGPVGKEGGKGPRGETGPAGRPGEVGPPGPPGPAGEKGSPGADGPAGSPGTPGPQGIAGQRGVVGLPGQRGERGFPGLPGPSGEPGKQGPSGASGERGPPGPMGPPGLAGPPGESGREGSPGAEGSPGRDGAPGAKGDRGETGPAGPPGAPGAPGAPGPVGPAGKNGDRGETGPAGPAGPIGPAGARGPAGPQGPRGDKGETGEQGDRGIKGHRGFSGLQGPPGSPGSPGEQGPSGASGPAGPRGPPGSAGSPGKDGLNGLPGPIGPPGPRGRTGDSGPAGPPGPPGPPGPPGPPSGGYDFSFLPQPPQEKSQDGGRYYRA
Chain of denatured type I collagen (gelatin), rat tail (P02466 86-1125, chain 2 of 2): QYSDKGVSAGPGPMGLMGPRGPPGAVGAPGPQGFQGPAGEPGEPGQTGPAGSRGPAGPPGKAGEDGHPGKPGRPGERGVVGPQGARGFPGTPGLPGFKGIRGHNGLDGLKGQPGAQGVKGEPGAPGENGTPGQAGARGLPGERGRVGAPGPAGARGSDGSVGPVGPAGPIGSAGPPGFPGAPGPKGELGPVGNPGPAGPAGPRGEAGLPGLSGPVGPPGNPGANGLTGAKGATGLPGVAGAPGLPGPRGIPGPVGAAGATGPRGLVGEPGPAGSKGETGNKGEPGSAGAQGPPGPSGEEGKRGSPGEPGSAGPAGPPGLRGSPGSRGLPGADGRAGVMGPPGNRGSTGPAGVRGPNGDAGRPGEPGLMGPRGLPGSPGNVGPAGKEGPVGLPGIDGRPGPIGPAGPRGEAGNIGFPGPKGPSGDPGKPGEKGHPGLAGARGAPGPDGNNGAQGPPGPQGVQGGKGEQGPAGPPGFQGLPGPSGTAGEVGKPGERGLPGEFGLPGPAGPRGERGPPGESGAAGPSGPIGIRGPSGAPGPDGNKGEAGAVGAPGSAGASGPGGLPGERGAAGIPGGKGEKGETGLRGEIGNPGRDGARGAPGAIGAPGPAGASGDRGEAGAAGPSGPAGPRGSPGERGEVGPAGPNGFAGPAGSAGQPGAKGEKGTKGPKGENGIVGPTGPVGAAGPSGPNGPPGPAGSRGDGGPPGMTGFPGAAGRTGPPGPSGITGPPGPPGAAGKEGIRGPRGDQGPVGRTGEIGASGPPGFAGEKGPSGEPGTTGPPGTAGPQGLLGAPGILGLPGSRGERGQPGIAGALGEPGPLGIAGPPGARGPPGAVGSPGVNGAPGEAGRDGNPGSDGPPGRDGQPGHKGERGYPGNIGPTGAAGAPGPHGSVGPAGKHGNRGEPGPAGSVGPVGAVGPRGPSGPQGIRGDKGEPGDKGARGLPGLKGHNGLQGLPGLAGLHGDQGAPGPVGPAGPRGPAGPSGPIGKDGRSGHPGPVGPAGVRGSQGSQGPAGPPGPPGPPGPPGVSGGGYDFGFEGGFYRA

Molecule	relative affinity of modules 1 and 2 versus module 3 for collagen-like peptide (MMP-2 CBD modules)	spectral perturbations of isolated CBD module 2 (MMP-2 CBD modules; early NMR study)	Kd [1]	binding to gelatin / denatured type I collagen (SPR, RU) [2]	binding to native type I collagen (SPR, RU) (native type I collagen)
(Pro-Pro-Gly)6	modules 1 and 2 have higher affinity	spectral perturbations of the surface-exposed aromatic residues Phe21, Tyr38, Trp40, Tyr47, Tyr53 and Phe55, as well as the neighboring Gly33-Gly37 segment	–	–	–
B1	–	–	2900 nM	–	–
B2	–	–	–	no reduction in collagen-binding	no reduction in collagen-binding
B3	–	–	–	strong reduction in binding	strong reduction in binding
B4	–	–	–	strong reduction in binding	strong reduction in binding
B5	–	–	–	strong reduction in binding	strong reduction in binding
B6	–	–	–	strong reduction in binding	strong reduction in binding
B7	–	–	–	strong reduction in binding	strong reduction in binding
B8	–	–	–	no reduction in collagen-binding	no reduction in collagen-binding
B9	–	–	–	no reduction in collagen-binding	no reduction in collagen-binding
B10	–	–	–	strong reduction in binding	strong reduction in binding
B11	–	–	–	strong reduction in binding	strong reduction in binding

— publication PMC2738612 (Biochemistry, 2009)
